# Measurements: ChEMBL document CHEMBL5236549, “Discovery of 2-Sulfinyl-Diazabicyclooctane Derivatives, Potential Oral β-Lactamase Inhibitors for Infections Caused by Serine β-Lactamase-Producing Enterobacterales” (J Med Chem, 2021)
# Legend:
# [1] = Tmax in rat at 5 mg/kg,po by LC/MS/MS analysis; format: ADME, organism-based; conditions: in vivo
# [2] = AUC in monkey at 10 mg/kg,po by LC/MS/MS analysis; format: ADME, organism-based, Macaca mulatta; set-up: dose 10 mg/kg, route po; conditions: rhesus monkey, in vivo
# Summary of the method: (§1)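 Plasma of the parent acid measured by LC/MS/MS (methanol precipitation, positive ESI, external standard); oral values follow prodrug dosing (rat fed, dog and monkey fasted). AUC from 0 h to last time point by linear trapezoid; F from oral AUC versus iv AUC of the parent. N = 2 (rat, dog), N = 3 (monkey, mouse).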
# [3] = Stability of the compound in phosphate buffer at pH 7.0 assessed as parent compound remaining at 40 degreeC measured after 16 hrs; format: physicochemical; conditions: read-out: Stability
# Summary of the method: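 Compound held in pH 7.0 phosphate buffer at 40 °C for 16 h; amount remaining reported as %.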
# Klebsiella pneumoniae [4] = assay: Antibacterial activity in ICR mouse infected with Klebsiella pneumoniae SR08667 assessed as reduction in bacterial colony forming units at 10 mg/kg,po administered upto 48 hrs after infection in presence of CTB; format: functional
# Summary of the method: (§2)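 Urinary tract infection model in 5-week-old female ICR mice, N = 5 per arm. 1.2 × 10⁶ CFU given transurethrally, urethra tied for 4 h. Oral dosing at 4, 8, 28 and 32 h post-infection in 0.5% methylcellulose: ceftibuten 30 mg/kg alone, ceftibuten 10 mg/kg plus prodrug 3, 10 or 30 mg/kg, or both at 30 mg/kg. Kidneys homogenized at 4 or 48 h and plated on modified Drigalski agar. Read-out is change in log CFU/kidney versus untreated controls at treatment start.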
# [5] = Oral bioavailability in rat at 5 mg/kg by LC/MS/MS analysis; format: ADME, organism-based; conditions: in vivo; summary of the method: as §1
# [6] = Toxicity in rat at 600 mg/kg,po administered for two weeks; format: organism-based; conditions: in vivo
# Summary of the method: (§3)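 Two-week rat toxicology study with daily oral dosing of prodrug; NOAEL and lethal dose established.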
# [7] = Oral bioavailability in monkey at 10 mg/kg by LC/MS/MS analysis; format: ADME, organism-based, Macaca mulatta; conditions: rhesus monkey, in vivo; summary of the method: as §1
# [8] = Cmax in mouse at 30 mg/kg,po by LC/MS/MS analysis; format: ADME, organism-based; set-up: dose 30 mg/kg, route po; conditions: in vivo; summary of the method: as §1
# [9] = Oral bioavailability in mouse at 100 mg/kg by LC/MS/MS analysis; format: ADME, organism-based; conditions: in vivo; summary of the method: as §1
# [10] = Cmax in dog at 10 mg/kg,po by LC/MS/MS analysis; format: ADME, organism-based, Canis lupus familiaris; set-up: dose 10 mg/kg, route po; conditions: in vivo; summary of the method: as §1
# [11] = Cmax in rat at 5 mg/kg,po by LC/MS/MS analysis; format: ADME, organism-based; set-up: dose 5 mg/kg, route po; conditions: in vivo; summary of the method: as §1
# [12] = Oral bioavailability in mouse at 30 mg/kg by LC/MS/MS analysis; format: ADME, organism-based; conditions: in vivo; summary of the method: as §1
# [13] = Cmax in mouse at 10 mg/kg,po by LC/MS/MS analysis; format: ADME, organism-based; set-up: dose 10 mg/kg, route po; conditions: in vivo; summary of the method: as §1
# [14] = Oral bioavailability in dog at 10 mg/kg by LC/MS/MS analysis; format: ADME, organism-based, Canis lupus familiaris; conditions: in vivo; summary of the method: as §1
# Klebsiella pneumoniae [15] = assay: Antibacterial activity in ICR mouse infected with Klebsiella pneumoniae SR08667 assessed as reduction in bacterial colony forming units at 30 mg/kg,po administered upto 48 hrs after infection in presence of CTB; format: functional; summary of the method: as §2
# [16] = AUC in rat at 5 mg/kg,po by LC/MS/MS analysis; format: ADME, organism-based; set-up: dose 5 mg/kg, route po; conditions: in vivo; summary of the method: as §1
# [17] = Cmax in monkey at 10 mg/kg,po by LC/MS/MS analysis; format: ADME, organism-based, Macaca mulatta; set-up: dose 10 mg/kg, route po; conditions: rhesus monkey, in vivo; summary of the method: as §1
# [18] = Toxicity in rat at > 2000 mg/kg,po administered for two weeks; format: organism-based; conditions: in vivo; summary of the method: as §3
# [19] = AUC in mouse at 100 mg/kg,po by LC/MS/MS analysis; format: ADME, organism-based; set-up: dose 100 mg/kg, route po; conditions: in vivo; summary of the method: as §1
# [20] = Tmax in monkey at 10 mg/kg,po by LC/MS/MS analysis; format: ADME, organism-based, Macaca mulatta; conditions: rhesus monkey, in vivo
# [21] = Tmax in dog at 10 mg/kg,po by LC/MS/MS analysis; format: ADME, organism-based, Canis lupus familiaris; conditions: in vivo
# [22] = AUC in mouse at 10 mg/kg,po by LC/MS/MS analysis; format: ADME, organism-based; set-up: dose 10 mg/kg, route po; conditions: in vivo; summary of the method: as §1
# [23] = AUC in dog at 10 mg/kg,po by LC/MS/MS analysis; format: ADME, organism-based, Canis lupus familiaris; set-up: dose 10 mg/kg, route po; conditions: in vivo; summary of the method: as §1
# [24] = Cmax in mouse at 100 mg/kg,po by LC/MS/MS analysis; format: ADME, organism-based; set-up: dose 100 mg/kg, route po; conditions: in vivo; summary of the method: as §1
# [25] = AUC in mouse at 30 mg/kg,po by LC/MS/MS analysis; format: ADME, organism-based; set-up: dose 30 mg/kg, route po; conditions: in vivo; summary of the method: as §1
# [26] = Oral bioavailability in mouse at 10 mg/kg by LC/MS/MS analysis; format: ADME, organism-based; conditions: in vivo; summary of the method: as §1
compound,measurement,setting,value
C[S@@+]([O-])[C@@H]1CC[C@@H]2CN1C(=O)N2O[C@H](F)C(=O)OC1CCCCC1,Tmax,[1],0.5 h
same,AUC,[2],15200 ng·h/mL
same,remaining at 16 h,[3],56%
same,Activity,Klebsiella pneumoniae [4],>0.5 log10CFU
same,bioavailability,[5],37.8%
same,Activity,[6],Non-Toxic
same,bioavailability,[7],54.8%
same,Cmax,[8],21400 ng/mL
same,bioavailability,[9],102%
same,Cmax,[10],15800 ng/mL
same,Cmax,[11],620 ng/mL
same,bioavailability,[12],122%
same,Cmax,[13],5600 ng/mL
same,bioavailability,[14],106%
same,Activity,Klebsiella pneumoniae [15],>1 log10CFU
same,AUC,[16],1170 ng·h/mL
same,Cmax,[17],7940 ng/mL
same,Activity,[18],Non-Toxic
same,AUC,[19],50200 ng·h/mL
same,Tmax,[20],1 h
same,Tmax,[21],1 h
same,AUC,[22],3900 ng·h/mL
same,AUC,[23],41200 ng·h/mL
same,Cmax,[24],52000 ng/mL
same,AUC,[25],18100 ng·h/mL
same,bioavailability,[26],80%
